≈ marks a conversion by molar mass, not a printed value. Calls of active or inactive are those of the source. The calls are words filed in the database; no cut-off is given here.
Experiments:
Aspergillus fumigatus [1] = assay: Antifungal activity against Aspergillus fumigatus 20030 in ICR mouse invasive pulmonary aspergillosis model assessed as survival rate at 3 mg/kg, iv qd administered for 10 days measured on day 11 relative to control; type: functional
Aspergillus fumigatus [2] = assay: Antifungal activity against Aspergillus fumigatus 20030 in ICR mouse invasive pulmonary aspergillosis model assessed as survival rate at 1.5 mg/kg, iv qd administered for 10 days measured on day 11 relative to control; type: functional
Aspergillus fumigatus [3] = assay: Antifungal activity against Aspergillus fumigatus 20024 in human serum assessed as formation of small, rounded and compact microcolonies with severely stunted hypha at 4 fold MEC after 48 hrs by microscopic analysis; type: functional, organism-based
Nakaseomyces glabratus = assay: Antifungal activity against echinocandin-resistant Candida glabrata FP2307 in human serum assessed as hyphal growth inhibition after 48 hrs by microscopic analysis; type: functional
How it was run: (§1)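 Susceptibility testing followed CLSI M27-A3 or M38-A2 standards, using human serum as the growth medium. Fungi were exposed to drug and incubated at 37 °C under 5% CO2 for 48 h.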

Candida parapsilosis = assay: Antifungal activity against Candida parapsilosis 20009 in human serum assessed as hyphal growth inhibition after 48 hrs by microscopic analysis; type: functional; conditions: Lodderomyces parapsilosis, 20009, Serum; how it was run: as §1
Candida albicans = assay: Antifungal activity against Candida albicans 20015 in human serum assessed as hyphal growth inhibition after 48 hrs by microscopic analysis; type: functional; conditions: Candida albicans, 20015, Serum; how it was run: as §1
Aspergillus fumigatus [4] = assay: Antifungal activity against Aspergillus fumigatus 20024 in human serum assessed as hyphal growth inhibition after 48 hrs by microscopic analysis; type: functional; conditions: Aspergillus fumigatus, 20024, Serum; how it was run: as §1
Aspergillus fumigatus [5] = assay: Antifungal activity against Aspergillus fumigatus 20024 in human serum assessed as formation of large microcolonies with elongated hypha in all direction at 4 fold MEC after 48 hrs by microscopic analysis; type: functional, organism-based

| Structure (SMILES) | survival at 3 mg/kg (Aspergillus fumigatus [1]) [%] | survival at 1.5 mg/kg (Aspergillus fumigatus [2]) [%] | Activity (Aspergillus fumigatus [3]) | MIC (Nakaseomyces glabratus) [µg/mL] | MIC (Candida parapsilosis) [µg/mL] | MIC (Candida albicans) [µg/mL] | MIC (Aspergillus fumigatus [4]) [µg/mL] | Activity (Aspergillus fumigatus [5]) |
| --- | --- | --- | --- | --- | --- | --- | --- | --- |
| COc1cc(C[C@@H](O)[C@@H]2NC(=O)[C@@H]3C[C@@H](O)CN3C(=O)[C@H]([C@@H](C)O)NC(=O)[C@@H](NC[C@H]3CC[C@H](c4nnc(-c5ccc(N6CCC(OC)(C7CCCCC7)CC6)cc5)s4)CC3)C[C@@H](O)CNC(=O)[C@@H]3[C@@H](O)[C@@H](C)CN3C(=O)[C@H]([C@H](O)CCNC(CO)CO)NC2=O)ccc1O | 70 | 40 | Active | 2 (≈ 1.48 µM) | 4 (≈ 2.96 µM) | 0.25 (≈ 0.185 µM) | 0.25 (≈ 0.185 µM) | – |
| CC[C@H](C)C[C@H](C)CCCCCCCCC(=O)N[C@H]1C[C@@H](O)[C@@H](NCCN)NC(=O)[C@@H]2[C@@H](O)CCN2C(=O)[C@H]([C@H](O)CCN)NC(=O)[C@H]([C@H](O)[C@@H](O)c2ccc(O)cc2)NC(=O)[C@@H]2C[C@@H](O)CN2C(=O)[C@H]([C@@H](C)O)NC1=O [CASPOFUNGIN] | 20 | 10 | – | > 64 | 64 (≈ 58.5 µM) | 0.25 (≈ 0.229 µM) | 0.5 (≈ 0.457 µM) | inactive |

— ChEMBL document CHEMBL3112487, “Synthesis and antifungal activity of ASP9726, a novel echinocandin with potent Aspergillus hyphal growth inhibition” (2014)
